Data reported in ChEMBL document CHEMBL1153964, “Tricyclic HIV integrase inhibitors V. SAR studies on the benzyl moiety” (Bioorg Med Chem Lett, 2009).

Key:
[1] = system: Human immunodeficiency virus 1; assay: Antiviral activity against HIV1 3B infected in human MT2 cells after 5 days by chemiluminescence in presence of fetal bovine serum; assay type: functional, organism-based; conditions: Human immunodeficiency virus 1, 3B, MT2, 120 h
Method in brief: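 HIV-1 IIIB infected MT-2 cells at m.o.i. 0.01 for 3 h, then ~1.5 × 10⁴ cells per well were added to 9 fivefold serial drug dilutions in triplicate in medium with 10% FBS. Plates ran 5 days at 37 °C. CellTiter-Glo was added with 10 min room-temperature lysis, and chemiluminescence was read. Values are means of at least two experiments.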

[2] = Inhibition of HIV integrase strand transfer activity; set-up: species or system Human immunodeficiency virus
Method in brief: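 Strand transfer was run with biotinylated donor DNA bound to streptavidin-coated plates and DIG-tagged target DNA. Values are means of at least two experiments.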

[3] = system: Human immunodeficiency virus 1; assay: Antiviral activity against HIV1 3B infected in human MT2 cells after 5 days by chemiluminescence in presence of human serum albumin; assay type: functional, organism-based; conditions: Human immunodeficiency virus 1, 3B, MT2, 120 h
Method in brief: (§1)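 Same MT-2/HIV-1 IIIB 5-day CellTiter-Glo chemiluminescence assay in 10% FBS, with physiological HSA (35 mg/ml) and α1-AGP (1.5 mg/ml) added. Shift fold is EC50 with these serum proteins divided by EC50 in 10% FBS alone.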

[4] = system: Human immunodeficiency virus 1; assay: Ratio of EC50 for HIV1 3B in presence of human serum proteins to EC50 for HIV1 3B in presence of fetal bovine serum; assay type: functional; method in brief: as §1
[5] = Clearance in iv dosed dog; assay type: ADME, organism-based, Canis lupus familiaris; conditions: in vivo
Method in brief: (§2)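 Rats and dogs received compound as free parent in solution (EtOH, PG, PEG400 and citric acid), at pH 3.3 for iv and pH 2.2 for oral dosing. Half-life and total body clearance come from the iv groups. Oral F (%) is from po versus iv AUC. Values are means of three animals per study.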

[6] = Half life in iv dosed rat; assay type: ADME, organism-based; conditions: in vivo; method in brief: as §2
[7] = Oral bioavailability in dog; assay type: ADME, organism-based, Canis lupus familiaris; conditions: in vivo; method in brief: as §2
[8] = Clearance in iv dosed rat; assay type: ADME, organism-based; conditions: in vivo; method in brief: as §2
[9] = Oral bioavailability in rat; assay type: ADME, organism-based; conditions: in vivo; method in brief: as §2
[10] = Half life in iv dosed dog; assay type: ADME, organism-based, Canis lupus familiaris; conditions: in vivo; method in brief: as §2

| Compound | EC50 [1] [µM] | IC50 [2] [µM] | EC50 [3] [µM] | clearance [5] [mL/min/kg] | half-life [6] [h] | bioavailability [7] [%] | clearance [8] [mL/min/kg] | bioavailability [9] [%] | half-life [10] [h] | Ratio EC50 [4] |
| --- | --- | --- | --- | --- | --- | --- | --- | --- | --- | --- |
| CN(c1c2c(c(O)c3ncccc13)C(=O)N(Cc1cccc(Cl)c1F)C2)S(C)(=O)=O | 0.006 | 0.061 | 0.018 | – | – | – | – | – | – | 3 |
| CN(c1c2c(c(O)c3ncccc13)C(=O)N(Cc1ccccc1)C2)S(C)(=O)=O | 0.035 | 0.12 | – | – | – | – | – | – | – | – |
| CN(c1c2c(c(O)c3ncccc13)C(=O)N(Cc1cc(Cl)c(F)cc1F)C2)S(C)(=O)=O | 0.006 | 0.039 | 0.017 | 0.333 | 1.38 | 79 | 4.83 | 9 | 16 | 2.8 |
| CNC(=O)c1cc(F)ccc1CN1Cc2c(c(O)c3ncccc3c2N(C)S(C)(=O)=O)C1=O | 0.032 | 0.074 | 0.09 | – | – | – | – | – | – | 2.8 |
| CC(=O)Nc1cc(F)ccc1CN1Cc2c(c(O)c3ncccc3c2N(C)S(C)(=O)=O)C1=O | 0.052 | 0.005 | – | – | – | – | – | – | – | – |
| Cc1nnc(C(=O)NC(C)(C)c2nc(C(=O)NCc3ccc(F)cc3)c(O)c(=O)n2C)o1 [RALTEGRAVIR] | 0.004 | 0.04 | 0.02 | – | – | – | – | – | – | – |

More lines, in order of falling EC50 [1], values ahead:

| EC50 [1] [µM] | IC50 [2] [µM] | EC50 [3] [µM] | clearance [5] [mL/min/kg] | half-life [6] [h] | bioavailability [7] [%] | clearance [8] [mL/min/kg] | bioavailability [9] [%] | half-life [10] [h] | Compound | Ratio EC50 [4] |
| --- | --- | --- | --- | --- | --- | --- | --- | --- | --- | --- |
| 0.005 | 0.135 | 0.018 | – | – | – | – | – | – | CN(c1c2c(c(O)c3ncccc13)C(=O)N(Cc1ccc(F)c(Cl)c1F)C2)S(C)(=O)=O | 3.6 |
| 0.0035 | 0.052 | 0.012 | 2.5 | 1.36 | 41 | 3.83 | 7 | 7.13 | CN(c1c2c(c(O)c3ncccc13)C(=O)N(Cc1ccc(F)c(Cl)c1)C2)S(C)(=O)=O | 3.4 |
| 0.0017 | 0.028 | 0.0114 | 6.67 | 1.1 | 45 | 4.67 | 15 | 7 | CN(c1c2c(c(O)c3ncccc13)C(=O)N(Cc1ccc(F)cc1)C2)S(C)(=O)=O | 6.7 |
